Experimental data of several laboratories.
Target: Dual specificity tyrosine-phosphorylation-regulated kinase 1A (DYRK1A, Homo sapiens, UniProt Q13627)

SMILES	assay	conditions	measurement	result
CC#CC(=O)N1CCC[C@H]1c1nc(-c2ccc(C(=O)Nc3ccccn3)cc2)c2c(N)nccn12	enzyme activity, inhibitor	1 µM	inhibition	3%
C=C(C)C1CCC(C)=C1COC(=O)c1cc([N+](=O)[O-])cc([N+](=O)[O-])c1 (stereo not shown)	enzyme activity, inhibitor, ADP detection	10 µM	inhibition	10.3%
C=CC(=O)N1CCC([C@@H]2CCNc3c(C(N)=O)c(-c4ccc(Oc5ccccc5)cc4)nn32)CC1	cell-free assay	1 µM	inhibition	3%
CCCCC(=O)Nc1ccc(-c2ccc3ncn(CCC)c(=O)c3c2)cn1	binding, competition with immobilised ligand	0.5 µM	remaining binding	81%
C[C@H]1CC[C@H](n2c3cnccc3c3cnc(Nc4ccc5c(n4)CCN(C(=O)CO)C5)nc32)CC1	cell-free assay	1 µM	remaining signal	0%
COc1ccc2oc(-c3ccc4nc(N)oc4c3)c/c(=N\c3ccccc3NC(=O)CCN)c2c1	binding, competition with immobilised ligand	1 µM	remaining binding	111%
c1cnc(-c2nnc3sc(C45CC6CC(CC(C6)C4)C5)nn23)cn1	enzyme activity, inhibitor, ADP detection	10 µM	inhibition	8.44%
CC(C)S(=O)(=O)c1ccc2nccc(Nc3ccc4sc(C5CCCC5)nc4c3)c2c1	enzyme activity, inhibitor	1 µM	activity vs control	103%
CC(=O)ON=C1C=CC(=C(C#N)c2ccccc2)C=C1	enzyme activity, inhibitor, ADP detection	2 µM	activity vs control	99%
O=[N+]1C=CC(=C2C=CN([O-])C=C2)C=C1	enzyme activity, inhibitor, ADP detection	10 µM	inhibition	52.8%
C1=C/COCc2cc(ccc2OCCN2CCCC2)Nc2nccc(n2)-c2cccc(c2)COC/1	binding	0.1 µM	remaining binding	52%
CN1CCN(C(=O)c2ccc(NC(=O)Nc3ccc(N(C)c4ccnc(Nc5ccc(CS(C)(=O)=O)cc5)n4)cc3)cc2)CC1	binding	1 µM	remaining binding	62%
CCOC(=O)c1c(NC(=O)CCC(=O)OC)sc2c1CCCC2	enzyme activity, inhibitor, ADP detection	10 µM	inhibition	18.3%
